ChEMBL document CHEMBL2010720, “Synthesis and evaluation of ursolic acid derivatives as potent cytotoxic agents” (Bioorg Med Chem Lett, 2012)

Assays:
HT-29 = assay: Cytotoxicity against human HT-29 cells after 48 hrs by MTT assay; assay type: functional, cell-based; conditions: HT-29, 48 h
Method in brief: (§1)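 Cells seeded at 1×10^4 per well and treated 24 h later for 48 h at 10, 20, 40, 60, 80 and 100 µM, each in six wells. Compounds came from 20 mM DMSO stocks diluted in medium; the vehicle control matched the DMSO of the top dose. MTT was added for 4 h, formazan dissolved in DMSO and read at 570 nm. IC50 was taken as the concentration giving 50% growth inhibition.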

AGS [1] = assay: Cell cycle arrest in human AGS cells assessed as accumulation at S phase cells at 10 uM after 48 hrs by flow cytometry (reference value: 36.56 +/- 0.36%); assay type: functional
AGS [2] = assay: Cell cycle arrest in human AGS cells assessed as accumulation at G2/M phase cells at 10 uM after 48 hrs by flow cytometry (reference value: 35.37 +/- 3.73%); assay type: functional
HepG2 = assay: Cytotoxicity against human HepG2 cells after 48 hrs by MTT assay; assay type: functional, cell-based; conditions: HepG2, 48 h; method in brief: as §1
AGS [3] = assay: Cell cycle arrest in human AGS cells assessed as accumulation at G0/G1 phase cells at 10 uM after 48 hrs by flow cytometry (reference value: 28.07 +/- 3.52%); assay type: functional
AGS [4] = assay: Cell cycle arrest in human AGS cells assessed as accumulation at sub-G0/G1 phase cells at 10 uM after 48 hrs by flow cytometry (reference value: 1.56 +/- 0.20%); assay type: functional
PC-3 = assay: Cytotoxicity against human PC3 cells after 48 hrs by MTT assay; assay type: functional, cell-based; conditions: PC-3, 48 h; method in brief: as §1
AGS [5] = assay: Cytotoxicity against human AGS cells after 48 hrs by MTT assay; assay type: functional, cell-based; method in brief: as §1
AGS [6] = assay: Induction of apoptosis in human AGS cells assessed as necrotic cells at 5 uM after 24 hrs by annexin-V/PI staining-based flow cytometric analysis (reference value: 0.1%); assay type: functional
AGS [7] = assay: Induction of apoptosis in human AGS cells assessed as viable cells at 5 uM after 24 hrs by annexin-V/PI staining-based flow cytometric analysis (reference value: 95.5%); assay type: functional; conditions: read-out: Activity
AGS [8] = assay: Induction of apoptosis in human AGS cells assessed as late apoptotic cells at 5 uM after 24 hrs by annexin-V/PI staining-based flow cytometric analysis (reference value: 2.5%); assay type: functional
AGS [9] = assay: Induction of apoptosis in human AGS cells assessed as necrotic cells at 10 uM after 24 hrs by annexin-V/PI staining-based flow cytometric analysis (reference value: 0.1%); assay type: functional
AGS [10] = assay: Induction of apoptosis in human AGS cells assessed as late apoptotic cells at 20 uM after 24 hrs by annexin-V/PI staining-based flow cytometric analysis (reference value: 2.5%); assay type: functional
AGS [11] = assay: Induction of apoptosis in human AGS cells assessed as viable cells at 10 uM after 24 hrs by annexin-V/PI staining-based flow cytometric analysis (reference value: 95.5%); assay type: functional; conditions: read-out: Activity
AGS [12] = assay: Induction of apoptosis in human AGS cells assessed as viable cells at 20 uM after 24 hrs by annexin-V/PI staining-based flow cytometric analysis (reference value: 95.5%); assay type: functional; conditions: read-out: Activity
AGS [13] = assay: Induction of apoptosis in human AGS cells assessed as early apoptotic cells at 5 uM after 24 hrs by annexin-V/PI staining-based flow cytometric analysis (reference value: 1.9%); assay type: functional
AGS [14] = assay: Induction of apoptosis in human AGS cells assessed as necrotic cells at 20 uM after 24 hrs by annexin-V/PI staining-based flow cytometric analysis (reference value: 0.1%); assay type: functional
AGS [15] = assay: Induction of apoptosis in human AGS cells assessed as late apoptotic cells at 10 uM after 24 hrs by annexin-V/PI staining-based flow cytometric analysis (reference value: 2.5%); assay type: functional
AGS [16] = assay: Induction of apoptosis in human AGS cells assessed as early apoptotic cells at 10 uM after 24 hrs by annexin-V/PI staining-based flow cytometric analysis (reference value: 1.9%); assay type: functional
AGS [17] = assay: Induction of apoptosis in human AGS cells assessed as early apoptotic cells at 20 uM after 24 hrs by annexin-V/PI staining-based flow cytometric analysis (reference value: 1.9%); assay type: functional

Compound | IC50 (HT-29) | Activity (AGS [1]) | Activity (AGS [2]) | IC50 (HepG2) | Activity (AGS [3]) | Activity (AGS [4]) | IC50 (PC-3) | IC50 (AGS [5]) | Activity (AGS [6]) | viability at 5 µM (AGS [7]) | Activity (AGS [8]) | Activity (AGS [9]) | Activity (AGS [10]) | viability at 10 µM (AGS [11]) | viability at 20 µM (AGS [12]) | Activity (AGS [13]) | Activity (AGS [14]) | Activity (AGS [15]) | Activity (AGS [16]) | Activity (AGS [17])
CC(=O)O[C@H]1CC[C@]2(C)[C@H]3CC=C4[C@@H]5[C@@H](C)[C@H](C)CC[C@]5(C(=O)NCCNC(=O)CN)CC[C@@]4(C)[C@]3(C)CC[C@H]2C1(C)C | 20.2 µM | 25.37% | 37.66% | 15.5 µM | 36.97% | 75.45% | 14.3 µM | < 10 µM |  |  |  |  |  |  |  |  |  |  |  | 
CSCC[C@H](N)C(=O)NCCNC(=O)[C@]12CC[C@@H](C)[C@H](C)[C@H]1C1=CC[C@@H]3[C@@]4(C)CC[C@H](OC(C)=O)C(C)(C)[C@@H]4CC[C@@]3(C)[C@]1(C)CC2 | < 10 µM | 0% | 45.03% | < 10 µM | 54.97% | 82.38% | < 10 µM | < 10 µM |  |  |  |  |  |  |  |  |  |  |  | 
C[C@H]1[C@H](C)CC[C@]2(C(=O)NCCNC(=O)[C@@H](N)Cc3ccccc3)CC[C@]3(C)C(=CC[C@@H]4[C@@]5(C)CC[C@H](O)C(C)(C)[C@@H]5CC[C@]43C)[C@H]12 |  | 11.79% | 45.59% |  | 42.62% | 47.73% | < 10 µM | < 10 µM |  |  |  |  |  |  |  |  |  |  |  | 
C[C@H]1[C@H](C)CC[C@]2(C(=O)NC(CC(=O)O)C(=O)O)CC[C@]3(C)C(=CC[C@@H]4[C@@]5(C)CC[C@H](O)C(C)(C)[C@@H]5CC[C@]43C)[C@H]12 (some centres undefined) | > 100 µM |  |  | > 100 µM |  |  | > 100 µM | > 100 µM |  |  |  |  |  |  |  |  |  |  |  | 
C[C@H]1[C@H](C)CC[C@]2(C(=O)NCCN)CC[C@]3(C)C(=CC[C@@H]4[C@@]5(C)CC[C@H](O)C(C)(C)[C@@H]5CC[C@]43C)[C@H]12 | 14.3 µM | 66.66% | 2.51% | 21.3 µM | 30.83% | 92.64% | < 10 µM | 11.4 µM | 0.2% | 84.7% | 6.1% | 0.7% | 17.2% | 59.9% | 13.7% | 8.9% | 0.5% | 11.8% | 27.7% | 68.6%
CC(=O)O[C@H]1CC[C@]2(C)[C@H]3CC=C4[C@@H]5[C@@H](C)[C@H](C)CC[C@]5(C(=O)NCCN)CC[C@@]4(C)[C@]3(C)CC[C@H]2C1(C)C | < 10 µM | 1.42% | 46.72% | 12.4 µM | 51.86% | 88.3% | < 10 µM | < 10 µM |  |  |  |  |  |  |  |  |  |  |  | 
